In the library only some 0.6% were active in any assay of this set; here they are far more common.
PolyA inhibitor: inhibitors of polyadenylation in S. cerevisiae. S. cerevisiae SKY197-pL101 polyadenylation reporter, beta-gal luminescence; efflux-impaired pdr1/pdr3 knockout yeast; score 100 = 6 SD above DMSO. activity score, % at 12 µM. hit rate 0.02% among 300,000. AID 1875;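 active = lowest replicate activity score at least 50, where 100 means six control SD above control mean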;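 note: yeast exposed to compound for 9 h at 30 °C; higher score means more reporter readthrough which indicates perturbed polyadenylation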
GSK3 alpha inh: inhibitors of human GSK-3 alpha kinase; P49840; ADP-Glo luminescence, 60 min; inhibition, % at 10 µM; hit rate 0.1% among 320,000;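 active = more than half of replicates show inhibition above 20%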;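 note: GST-tagged GSK-3 alpha with peptide substrate and 25 µM ATP; 0% = DMSO neutral wells and 100% = GW8510 positive control wells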
STK33 inh: human STK33 kinase inhibition; Q9BYT3; purified STK33, MBP phosphorylation, ADP-Glo luminescence; inhibition, % at 10 µM; hit rate 0.073% among 320,000; AID 2661;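 active = inhibition at or above 25%, using the most active replicate where run in duplicate; inactive = inhibition below 25%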
Target sequence (Q9BYT3 whole entry, looked up): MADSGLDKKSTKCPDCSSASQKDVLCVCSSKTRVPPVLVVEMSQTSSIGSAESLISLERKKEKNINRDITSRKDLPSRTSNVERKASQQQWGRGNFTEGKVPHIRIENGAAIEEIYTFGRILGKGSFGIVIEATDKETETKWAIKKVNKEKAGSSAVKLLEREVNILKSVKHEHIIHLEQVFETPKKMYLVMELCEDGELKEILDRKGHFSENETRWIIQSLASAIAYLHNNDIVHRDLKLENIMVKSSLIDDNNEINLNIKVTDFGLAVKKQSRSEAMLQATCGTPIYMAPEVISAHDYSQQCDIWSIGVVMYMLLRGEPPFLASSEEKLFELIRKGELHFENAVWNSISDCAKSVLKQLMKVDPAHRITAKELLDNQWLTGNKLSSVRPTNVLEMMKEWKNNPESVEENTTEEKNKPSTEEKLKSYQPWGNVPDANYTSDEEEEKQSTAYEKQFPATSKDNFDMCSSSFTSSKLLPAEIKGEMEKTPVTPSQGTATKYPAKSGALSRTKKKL
GSK3beta inhib: human GSK3beta kinase inhibition; GST-GSK3beta kinase, ADP-Glo luminescence, 60 min; stronger effect = lower value; activity score (negative = inhibition), % at 10 µM; hit rate 0.038% among 300,000; AID 2097;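 active = more than half of replicate wells score below -50%, meaning over 50% inhibition versus plate controls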;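 note: 0% = median DMSO wells and -100% = median GW8510 positive control wells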
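Test system: GST-fused GSK3beta enzyme, cell-free | Quantity: 1.6 ng GST-GSK3beta enzyme per well | Reagent: 25 µM ATP with peptide substrate | Schedule: 60 min enzyme reaction, room temperature | Signal: Luminescent ADP-Glo measurement of ADP formed | Read-out basis: Score relative to plate controls | Control set: DMSO and 20 µM GW8510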
Efflux pump mplx: inhibitors of Candida antifungal efflux pumps expressed in yeast; S. cerevisiae Candida pump triplex, Nile Red efflux; inhibition, % at 10 µM; hit rate 0.44% among 330,000;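 active = plate passing quality check with inhibition over a set limit, or well fluorescence over plate mean plus 4 SD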;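 note: Nile Red retained in pooled yeast measured as flow cytometry median fluorescence; 0% = buffer negative control and 100% = Enniatin B positive control; higher means more Nile Red kept so more efflux inhibition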
* = called active by the depositor; · = not tested or not shown.

SMILES	PolyA inhibitor	GSK3 alpha inh	STK33 inh	GSK3beta inhib	Efflux pump mplx
O=c1c2sc(-c3ccccc3)cc2nc2n1CCC2	113*	1	1	-1	0
COCCNC(=S)NCCc1ccc(Cl)cc1Cl	12	-2	0	-7	0
C/C(=N\NC(=S)Nc1c(C)cccc1C)c1ccc(OC(F)F)cc1	-2	0	-1	7	0
C(=C\c1nccc2c1[nH]c1ccccc12)/c1ccccc1	-17	1	3	-1	0
CCN(CC)S(=O)(=O)c1ccc(NCCc2ccccn2)nc1	-6	-1	-4	2	0
CC(=O)Oc1cc2c(cc1Cl)C1(CC(c3ccccc3Cl)O2)CC(C)(C)NC(=S)N1 (stereo not drawn)	-14	-4	-3	0	114*
COC(=O)c1ccc(NC(=O)c2ccc(NC(=O)c3ccco3)cc2)cc1	6	0	0	0	11*
CCOc1ccc(-c2ccc(SCC(=O)Nc3nnc(CC)s3)nn2)cc1	·	-2	-1	1	0
CCc1ccc(C(=O)COC(=O)c2n[nH]c3ccccc23)cc1	-21	-1	-2	2	0
Cc1ccc(/C=c2\sc3nc(-c4cccnc4)nn3c2=O)cc1	1	-1	1	-1	0
COc1ccc(OCCCC(=O)NNC(=O)c2ccncc2)cc1	6	1	0	-3	0
O=C(O)CCCn1cc(NC(=O)COc2ccc([N+](=O)[O-])cc2)cn1	25	-1	-2	4	0
CCC(C)NC(=O)C1c2ccccc2C(=O)N1Cc1ccc(F)cc1 (stereo not drawn)	12	-2	-1	-1	0
O=c1c(-c2c(O)cc(O)c3c2O[C@H](c2ccc(O)cc2)CC3)c(-c2ccc(O)cc2)oc2cc(O)cc(O)c12	·	1	25*	·	0
Cc1ccc(-n2nnnc2CSc2nnc(-c3ccc(O)cc3)o2)cc1	17	67*	11	0	-1
Cc1c(/C=C/C(=O)c2ccc(O)cc2)cnn1C	4	3	29*	0	0
COc1cc(OC)cc(-n2c3nc4ccccc4nc3c3c(=O)n(CC4CCCO4)cnc32)c1 (stereo not drawn)	-6	0	-1	-1	1.1*
CC1(C)C2CCC1(CS(=O)(=O)N1CCC(C(N)=O)CC1)C(=O)C2 (stereo not drawn)	-12	-2	-1	0	0
Cc1cc(NC(=O)CC(C)C)c(=O)n(Cc2cccc(F)c2)c1	-5	-1	4	-2	0
CCCCNC(=O)COC(=O)c1ccc(N(C)C)cc1	27	-2	-1	-2	0
COc1cc([N+](=O)[O-])cc(/C=N/NC(=O)CSc2nnc(-c3ccccc3)n2C)c1O	-14	-6	-2	4	0
Cc1cnn(-c2nc(-c3ccccc3)cc(-c3ccccc3)n2)c1	-39	·	·	4	·
COc1ccc(NC(=O)Nc2cccc3c2O[C@H](CN(C)S(=O)(=O)c2ccc(OC)cc2)[C@@H](C)CN([C@H](C)CO)C3=O)cc1	·	-2	-1	·	0
C[C@H]1CN([C@@H](C)CO)C(=O)c2cccc(NC(=O)c3cnccn3)c2O[C@@H]1CN(C)S(=O)(=O)c1ccc(F)cc1	·	55*	0	·	0
Nc1nonc1-n1nnc(C(=O)N/N=C/c2ccccc2F)c1CN1CCOCC1	-12	9	0	-34	0
SMILES	PolyA inhibitor	GSK3 alpha inh	STK33 inh	GSK3beta inhib	Efflux pump mplx
CSc1nc(NCCCO)c2c3c(sc2n1)CN(C)CC3	9	49	8	-41	0
CCOc1ccccc1/C=N/NC(=O)c1nnn(-c2nonc2N)c1CN1CCCC1	6	109*	1	-86*	0
C=C(NC(=O)C(=C)NC(=O)c1csc(C2=NC3c4csc(n4)C4NC(=O)c5csc(n5)C([C@@](C)(O)C(C)O)NC(=O)C5CSC(=N5)/C(=C\C)NC(=O)C(C(C)O)NC(=O)c5csc(n5)[C@]3(CC2)NC(=O)C(C)NC(=O)C(=C)NC(=O)C(C)NC(=O)C(C(C)CC)NC2C=Cc3c(C(C)O)cc(nc3C2O)C(=O)OC4C)n1)C(N)=O (stereo partly drawn)	·	-2	-2	·	1.1*
O=C(NC(=S)Nc1ccc(CN2CCOCC2)cc1)c1ccc(-c2cccc(Cl)c2)o1	-16	-2	-1	1	0
O=C(Nc1cc(C(=O)Nc2ccccc2C(=O)O)cc(C(=O)Nc2ccccc2C(=O)O)c1)c1ccccc1	7	1	49*	3	0
COc1ccc(S(=O)(=O)N2CCOCC2)cc1NC(=O)CSc1nnc(C2CC2)n1N	-4	·	-1	1	0
COc1ccc(-c2nn(-c3ccccc3)cc2/C=N/O)cc1OC	-22	73*	3	-56*	0
O=C(O)c1cc(N/N=C/c2c(O)ccc3ccccc23)ccc1Cl	6	3	44*	1	0
CN(Cc1c(C(=O)N/N=C/c2ccc(O)cc2)nnn1-c1nonc1N)C1CCCCC1	1	60*	-1	0	0
O=C(CCCOc1cccc(Br)c1)NCCOc1ccccc1	-9	-1	1	3	0
O=C1CSC(=S)N1/N=C/c1cc(Br)c(O)c(Br)c1	1	-3	0	1	7.5*
CCn1c2ccccc2c2cc(/C=N/O)ccc21	-24	-1	-1	-23	0
COc1ccc(N=Cc2c(O)[nH]c3ccccc23)cc1	-24	3	4	-1	0
Cc1ccnc(NC(=O)CCC(=O)N(CC(=O)NCc2ccccc2)Cc2cccs2)c1	-9	51*	0	-23	0
CN(Cc1cc([N+](=O)[O-])c2cccnc2c1O)C1CCCCC1	4	0	-1	1	8.2*
Cc1c(Cl)cccc1NC(=S)N=Nc1c(O)n(CN2CCOCC2)c2ccccc12	·	-2	1	1	29*
CCn1c(C)nc2cc(-c3nc4n(n3)Cc3ccccc3-4)ccc21	2	51*	45*	-21	0
N#CC1=C2SCN(Cc3ccccc3)CN2C(=O)CC1c1ccccc1F (stereo not drawn)	-11	61*	0	-8	0
CCCN(CCC)Cc1c(C(=O)N/N=C/C(C)=C\c2ccco2)nnn1-c1nonc1N	-6	-3	0	1	0
Cc1ccc(Nc2nc(NCCCN3CCOCC3)nc(N)c2[N+](=O)[O-])cc1	7	58*	0	-2	0
COc1ccccc1NC(=O)Nc1ncccc1C	-6	-1	30*	3	0
CCOc1cc(/C=C(\C#N)c2[nH]nc(N)c2C#N)ccc1O	1	37	35*	3	0
COc1ccc(OC(C)c2nnc(N)s2)cc1 (stereo not drawn)	·	-1	-1	0	0
CN(C)C=NC(=O)/C(C#N)=C1\CCc2ccccc2N1	4	52*	10	-34	0
COC(=O)CSc1nnc(CSc2nc(C)cc(C)n2)n1Cc1ccco1	-7	-2	-2	1	0
CN(C)/C=C/C(=O)c1ccc2noc(-c3ccccc3)c2c1	11	10	45*	-1	0
CNC(=S)Nc1cccc(-c2cnc3ccccc3n2)c1	-4	18	26*	-1	0
CC1(C)Cc2nc3sc4c(SCC(=O)O)ncnc4c3cc2CO1	0	76*	1	-23	0
Cc1ccc(Nc2nc(NCCCN3CCOCC3)nc(N)c2[N+](=O)[O-])cc1C	-1	·	·	-31	-1

Compound activity from PubChem.
